Reference: ChEMBL document CHEMBL1153921, “Design, synthesis, and biological evaluation of novel 1-(1H-1,2,4-triazole-1-yl)-2-(2,4-difluorophenyl)-3-substituted benzylamino-2-propanols” (2009)
≈ marks a conversion by molar mass, not a printed value.

Legend:
Assay type in all cases: functional
Nannizzia gypsea = experiment: Antimicrobial activity against Microsporum gypseum by micro-broth dilution method
Method in brief: (§1)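 Clinical isolates. Tested by broth microdilution in 96-well plates following NCCLS M27-A2. MIC80, the minimum concentration inhibiting growth by 80%, was recorded. Marketed reference antifungals were included as positive controls.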

Pichia kudriavzevii = experiment: Antimicrobial activity against Candida krusei by micro-broth dilution method; method in brief: as §1
Candida tropicalis = experiment: Antimicrobial activity against Candida tropicalis by micro-broth dilution method; method in brief: as §1
Cryptococcus neoformans = experiment: Antimicrobial activity against Cryptococcus neoformans by micro-broth dilution method
Method in brief: (§2)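 ATCC standard strains. Broth microdilution in 96-well plates following NCCLS M27-A2 (reference broth dilution method for yeasts). Endpoint is MIC80, the lowest concentration giving 80% growth inhibition. Marketed reference antifungals ran alongside as positive controls.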

Aspergillus fumigatus = experiment: Antimicrobial activity against Aspergillus fumigatus by micro-broth dilution method; method in brief: as §1
Candida parapsilosis = experiment: Antimicrobial activity against Candida parapsilosis by micro-broth dilution method; conditions: Lodderomyces parapsilosis; method in brief: as §1
Candida albicans = experiment: Antimicrobial activity against Candida albicans by micro-broth dilution method; method in brief: as §2
Trichophyton rubrum = experiment: Antimicrobial activity against Trichophyton rubrum by micro-broth dilution method; method in brief: as §1

SMILES | MIC80 (Nannizzia gypsea) [µg/mL] | MIC80 (Pichia kudriavzevii) [µg/mL] | MIC80 (Candida tropicalis) [µg/mL] | MIC80 (Cryptococcus neoformans) [µg/mL] | MIC80 (Aspergillus fumigatus) [µg/mL] | MIC80 (Candida parapsilosis) [µg/mL] | MIC80 (Candida albicans) [µg/mL] | MIC80 (Trichophyton rubrum) [µg/mL]
CCCN(Cc1cccc(F)c1)CC(O)(Cn1cncn1)c1ccc(F)cc1F (stereo unspecified) | 0.0625 (≈ 0.155 µM) | 0.0625 (≈ 0.155 µM) | 0.25 (≈ 0.618 µM) | 0.0625 (≈ 0.155 µM) | > 64 | 0.0625 (≈ 0.155 µM) | 0.0156 (≈ 0.0386 µM) | 1 (≈ 2.47 µM)
OC(Cn1cncn1)(Cn1cncn1)c1ccc(F)cc1F [FLUCONAZOLE] | 0.25 (≈ 0.816 µM) | 4 (≈ 13.1 µM) | 1 (≈ 3.27 µM) | 1 (≈ 3.27 µM) | > 64 | 1 (≈ 3.27 µM) | 0.5 (≈ 1.63 µM) | 4 (≈ 13.1 µM)
CCCCN(Cc1ccc(Cl)cc1Cl)CC(O)(Cn1cncn1)c1ccc(F)cc1F (stereo unspecified) | 0.25 (≈ 0.533 µM) | 16 (≈ 34.1 µM) | 1 (≈ 2.13 µM) | 1 (≈ 2.13 µM) | > 64 | 4 (≈ 8.52 µM) | 0.0039 (≈ 0.00831 µM) | 16 (≈ 34.1 µM)
CC(C)N(Cc1cccc(F)c1)CC(O)(Cn1cncn1)c1ccc(F)cc1F (stereo unspecified) | 0.0625 (≈ 0.155 µM) | 0.0625 (≈ 0.155 µM) | 0.0625 (≈ 0.155 µM) | 0.0625 (≈ 0.155 µM) | 64 (≈ 158 µM) | 0.0625 (≈ 0.155 µM) | 0.0625 (≈ 0.155 µM) | 0.25 (≈ 0.618 µM)
CCCN(Cc1ccc(Br)cc1)CC(O)(Cn1cncn1)c1ccc(F)cc1F (stereo unspecified) | 0.0625 (≈ 0.134 µM) | 0.25 (≈ 0.537 µM) | 0.0625 (≈ 0.134 µM) | 0.25 (≈ 0.537 µM) | > 64 | 0.0156 (≈ 0.0335 µM) | 0.0625 (≈ 0.134 µM) | 0.25 (≈ 0.537 µM)
CC(C)N(Cc1ccc(Br)cc1)CC(O)(Cn1cncn1)c1ccc(F)cc1F (stereo unspecified) | 0.0156 (≈ 0.0335 µM) | 0.25 (≈ 0.537 µM) | 0.0625 (≈ 0.134 µM) | 0.25 (≈ 0.537 µM) | 4 (≈ 8.6 µM) | 0.0625 (≈ 0.134 µM) | 0.0039 (≈ 0.00838 µM) | 0.0625 (≈ 0.134 µM)
CCCCN(Cc1ccccc1)CC(O)(Cn1cncn1)c1ccc(F)cc1F (stereo unspecified) | 0.0156 (≈ 0.039 µM) | 0.25 (≈ 0.624 µM) | 0.0625 (≈ 0.156 µM) | 0.0625 (≈ 0.156 µM) | > 64 | 0.0625 (≈ 0.156 µM) | 0.0625 (≈ 0.156 µM) | 0.25 (≈ 0.624 µM)
CCCN(Cc1ccc([N+](=O)[O-])cc1)CC(O)(Cn1cncn1)c1ccc(F)cc1F (stereo unspecified) | 0.0156 (≈ 0.0362 µM) | 0.0625 (≈ 0.145 µM) | 0.25 (≈ 0.579 µM) | 0.25 (≈ 0.579 µM) | 64 (≈ 148 µM) | 0.0625 (≈ 0.145 µM) | 0.0156 (≈ 0.0362 µM) | 0.25 (≈ 0.579 µM)
CC(C)N(Cc1ccccc1Cl)CC(O)(Cn1cncn1)c1ccc(F)cc1F (stereo unspecified) | 0.0625 (≈ 0.148 µM) | 0.0625 (≈ 0.148 µM) | 0.25 (≈ 0.594 µM) | 0.25 (≈ 0.594 µM) | > 64 | 0.25 (≈ 0.594 µM) | 0.0625 (≈ 0.148 µM) | 0.25 (≈ 0.594 µM)
CCCCN(Cc1ccc(CC)cc1)CC(O)(Cn1cncn1)c1ccc(F)cc1F (stereo unspecified) | 1 (≈ 2.33 µM) | 1 (≈ 2.33 µM) | 1 (≈ 2.33 µM) | 0.25 (≈ 0.583 µM) | > 64 | 4 (≈ 9.33 µM) | 0.0039 (≈ 0.0091 µM) | 4 (≈ 9.33 µM)
CC(C)N(Cc1ccccc1)CC(O)(Cn1cncn1)c1ccc(F)cc1F (stereo unspecified) | 0.0156 (≈ 0.0404 µM) | 0.25 (≈ 0.647 µM) | 0.25 (≈ 0.647 µM) | 0.25 (≈ 0.647 µM) | 64 (≈ 166 µM) | 0.0625 (≈ 0.162 µM) | 0.0156 (≈ 0.0404 µM) | 0.0625 (≈ 0.162 µM)
CCCCN(Cc1ccc(F)cc1)CC(O)(Cn1cncn1)c1ccc(F)cc1F (stereo unspecified) | 0.0156 (≈ 0.0373 µM) | 1 (≈ 2.39 µM) | 0.25 (≈ 0.597 µM) | 0.25 (≈ 0.597 µM) | > 64 | 0.0625 (≈ 0.149 µM) | 0.25 (≈ 0.597 µM) | 1 (≈ 2.39 µM)
CC(C)N(Cc1ccccc1F)CC(O)(Cn1cncn1)c1ccc(F)cc1F (stereo unspecified) | 0.0625 (≈ 0.155 µM) | 0.25 (≈ 0.618 µM) | 0.25 (≈ 0.618 µM) | 0.25 (≈ 0.618 µM) | > 64 | 0.0625 (≈ 0.155 µM) | 0.0625 (≈ 0.155 µM) | 1 (≈ 2.47 µM)
CCC(C)n1ncn(-c2ccc(N3CCN(c4ccc(OCC5COC(Cn6cncn6)(c6ccc(Cl)cc6Cl)O5)cc4)CC3)cc2)c1=O (stereo unspecified) [ITRACONAZOLE] | 0.0625 (≈ 0.0886 µM) | 0.5 (≈ 0.709 µM) | 0.125 (≈ 0.177 µM) | 0.125 (≈ 0.177 µM) | 0.5 (≈ 0.709 µM) | 0.125 (≈ 0.177 µM) | 0.0625 (≈ 0.0886 µM) | 0.125 (≈ 0.177 µM)
CCCN(Cc1ccccc1)CC(O)(Cn1cncn1)c1ccc(F)cc1F (stereo unspecified) | 0.0156 (≈ 0.0404 µM) | 0.0625 (≈ 0.162 µM) | 0.0625 (≈ 0.162 µM) | 0.0625 (≈ 0.162 µM) | > 64 | 0.0625 (≈ 0.162 µM) | 0.0156 (≈ 0.0404 µM) | 0.0625 (≈ 0.162 µM)
CC(C)N(Cc1ccc(F)cc1)CC(O)(Cn1cncn1)c1ccc(F)cc1F (stereo unspecified) | 0.0625 (≈ 0.155 µM) | 0.0625 (≈ 0.155 µM) | 0.25 (≈ 0.618 µM) | 0.0625 (≈ 0.155 µM) | > 64 | 0.0625 (≈ 0.155 µM) | 0.0625 (≈ 0.155 µM) | 0.25 (≈ 0.618 µM)
CCCCN(Cc1cccc(Cl)c1)CC(O)(Cn1cncn1)c1ccc(F)cc1F (stereo unspecified) | 0.25 (≈ 0.575 µM) | 1 (≈ 2.3 µM) | 1 (≈ 2.3 µM) | 0.25 (≈ 0.575 µM) | > 64 | 0.25 (≈ 0.575 µM) | 1 (≈ 2.3 µM) | 1 (≈ 2.3 µM)
